Screening results as filed in PubChem BioAssay.
Sampled rows, rich in hits. Any-hit rate of the full collection: about 1.8%.
TDP2 absorb – human TDP2 enzyme inhibitors, primary screen, biochemical, epi absorbance, recombinant enzyme | T5PNP hydrolysis, p-nitrophenol absorbance 415 nm | 370,000 tested, 0.34% active | Tyrosyl-DNA phosphodiesterase 2 (Homo sapiens), O95551 | inhibition, % at 12.8 µM;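 active = inhibition above the mean of all tested compounds plus 3 SD, set per campaign, cut at about 25% in these data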;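 also: 0% = DMSO with enzyme and 100% = buffer with substrate but no TDP2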
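Evaluation: % inhibition relative to enzyme-containing and enzyme-free wells. Material: recombinant human TDP2. Benchmarks: enzyme-free and DMSO wells. Timing: enzyme reaction with compound for 2 h at 37 °C. Compound dosing: 12.8 µM only. Measured by: p-Nitrophenol epi absorbance. Reagent: T5PNP substrate at 5 mM, a TopII-DNA adduct mimic. Replication: single well per compound.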
UHRF1 binding – UHRF1 methylated DNA binding inhibitors, primary screen, counter-screen for MBD2 inhibitor project, biochemical, TR-FRET, human UHRF1, single concentration | inhibition, % at 4.4 µM | UHRF1 binding to methylated oligo | 370,000 tested, 0.75% active; in the data active = inhibition above about 21%;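 also: UHRF1 SRA domain binding a hemimethylated CpG hairpin DNA probe; 0% = median of test compound wells and 100% = reference inhibitor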
HCV core dimer – inhibitors of HCV core protein dimerization, primary screen, biochemical, TR-FRET, high-throughput. TR-FRET GST/Flag-core106 dimerization, 1536-well. 300,000 tested, 0.33% active. inhibition, % at 5 µM;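 active = inhibition above the mean of all tested compounds plus 3 SD, set per screening campaign, cut at about 45% in these data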
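System: GST/Flag-tagged HCV core106 proteins. Incubation: compound-protein-antibody incubation 4 h at 22.5 °C. Technique: HTRF with 340 nm excitation, 617/671 nm emission. Medium: KF-containing HEPES buffer, pH 7.45, DTT, CHAPS, BSA. Read-out: inhibition (%) from 671 over 617 nm ratio. Also added: Eu(K)-anti-GST 90 ng/mL plus XL665-anti-Flag 1 µg/mL.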
LEDGF integ inh – blockers of LEDGF/p75-dependent integrase strand transfer – biochemical, TR-FRET, high throughput, primary screen | HIV-1 integrase (with human LEDGF/p75) | TR-FRET IN-LEDGF/p75 DNA integration, Eu/Cy5 | inhibition, % at 3.7 µM | 370,000 tested, 0.64% active;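 active = inhibition above the screen-wide mean plus 3 SD, cut at about 13% in these data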;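 also: signal is the Cy5 over europium emission ratio at 671 and 618 nm; 0% = plate median of compound wells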
MBD2 inh – inhibitors of MBD2 binding to methylated DNA, primary screen, biochemical, TR-FRET, DNA-binding domain, human; 370,000 tested, 0.31% active; MBD2 binding to methylated oligonucleotide; inhibition, % at 4.4 µM; Methyl-CpG-binding domain protein 2 (Homo sapiens), Q9UBB5; in the data active = inhibition above about 13%
Target sequence (Q9UBB5 whole entry, looked up, the tested form may be a part): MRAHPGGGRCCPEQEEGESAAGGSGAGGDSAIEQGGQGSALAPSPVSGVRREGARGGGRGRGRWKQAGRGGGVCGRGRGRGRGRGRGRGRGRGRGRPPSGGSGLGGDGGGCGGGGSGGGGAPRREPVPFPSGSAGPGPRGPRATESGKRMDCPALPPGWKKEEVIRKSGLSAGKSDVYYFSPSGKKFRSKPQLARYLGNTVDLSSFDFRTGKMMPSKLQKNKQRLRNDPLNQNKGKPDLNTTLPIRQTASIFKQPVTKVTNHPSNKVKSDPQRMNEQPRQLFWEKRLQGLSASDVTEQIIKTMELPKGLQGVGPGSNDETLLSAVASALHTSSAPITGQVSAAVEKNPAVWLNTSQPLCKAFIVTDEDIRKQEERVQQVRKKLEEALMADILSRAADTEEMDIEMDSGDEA
IN multimer act – HIV-1 IN multimer formation enhancers, counter-screen for LEDGF/p75 integration inhibitor project, biochemical, TR-FRET; shares compounds with LEDGF integ inh; TR-FRET HIV-1 integrase multimerization; activation, % at 7.7 µM; 2,000 tested, 17% active; AID 1053131, 2014; in the data active = activation above about 8.9%
TR-FRET interf – TR-FRET optical interference artefacts, confirmation, artefact control for LEDGF/p75-dependent integration inhibitor project, biochemical, HIV-1 IN multimerization; shares compounds with LEDGF integ inh; TR-FRET optical interference counterscreen; inhibition, % at 7.7 µM; 2,000 tested, under 10 active; AID 1053135, 2014;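 active = inhibition above the mean over all tested compounds plus 3 SD, which no compound reached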;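 also: 0% = integrase with antibodies and DMSO and 100% = antibodies without integrase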
IN-LEDGF confirm – inhibitors of HIV-1 IN-LEDGF/p75 DNA integration, confirmation, biochemical, TR-FRET; shares compounds with LEDGF integ inh; TR-FRET LEDGF/p75-dependent HIV-1 integration; inhibition, % at 3.7 µM; 2,000 tested, 36% active; AID 1053136, 2014; in the data active = inhibition above about 14%
* hit, by the source's call; · = not tested or not shown.

SMILES	TDP2 absorb	UHRF1 binding	HCV core dimer	LEDGF integ inh	MBD2 inh	IN multimer act	TR-FRET interf	IN-LEDGF confirm
COc1cccc(N2CC(C(=O)Nc3nnc(SCc4ccccn4)s3)CC2=O)c1 (configuration not stated)	2	5	5	0	4	·	·	·
CCOC(=O)c1c(S(=O)(=O)NCC(=O)Nc2ccccc2OC)c(C)n(C)c1C	4	-2	1	-2	1	·	·	·
N#CC(CC(=O)OCc1ccccc1)NC(=O)OCc1ccccc1 (configuration not stated)	-4	0	·	33*	1	-1	6	-3
CC(C)CN(C(=O)CC(C)c1ccccc1)c1c(N)n(Cc2ccccc2)c(=O)[nH]c1=O (configuration not stated)	-6	2	-6	-5	2	·	·	·
Oc1ccc(-c2cn3c(n2)SCC3)cc1O	10	4	-18	52*	4	72*	-258	58*
CC(=O)NC(C)(c1ccccc1)c1nc(-c2cccc(C#N)c2)cs1 (configuration not stated)	2	-4	·	14*	-4	-1	3	-3
CC(=O)Nc1ccc(S(=O)(=O)NC2=C(N3CCN(C)CC3)C(=O)c3ccccc3C2=O)cc1	24	-11	-32	5	-14	·	·	·
Cc1oc(CC(C)C)cc1C(=O)Nc1ccc(C(=O)O)cc1	-9	2	5	16*	2	1	-5	-7
CCc1ccc(CNCC(=O)N2CCC3(CC2)OCCO3)s1	-6	-2	·	5	-4	·	·	·
O=C(CN(C(=O)c1csnn1)c1ccc2c(c1)OCCO2)NCc1ccccc1	6	-1	-3	26*	-1	-2	9	-2
CCC(=O)Nc1nc2ccccc2n1Cc1ccc(C)cc1	-4	1	-3	14*	3	-1	3	13
C/C(CC(=O)Nc1ccccn1)=N\NC(=O)c1ccccc1O	-21	-5	2	38*	-5	1	-4	46*
CCOC(=O)[C@@]12CN(C(=O)OC(C)(C)C)CC=C1N(Cc1ccc(OC)cc1)C(=O)[C@H]2CC(=O)N1CCSCC1	4	0	·	0	-2	·	·	·
O=C(NCc1cnc2ccccn12)C1CCC(=O)N(Cc2ccccc2F)C1 (configuration not stated)	6	-1	·	17*	-1	0	2	-5
O=C(/C=C/c1ccccc1)Nc1scc(-c2ccccc2)c1C(=O)O	6	-4	·	16*	3	1	-6	12
Cc1nonc1N1CCN(Cc2cn[nH]c2-c2ccc3c(c2)OCO3)CC1	-9	1	3	53*	3	0	2	0
Cc1cc(NC(=O)CSc2nnc(-c3ccncc3)n2Cc2ccccc2)n(-c2ccccc2)n1	8	2	-3	70*	2	0	2	-4
CCn1cc(C(=O)N[C@H](C(=O)NCCO)C(C)C)c(=O)c2cc3c(cc21)OCO3	0	3	1	-1	3	·	·	·
CNS(=O)(=O)c1cccc(C(=O)OCC(=O)N2CCN(C(=O)c3ccco3)CC2)c1	4	-2	·	-2	1	·	·	·
O=c1c2c(-c3ccco3)csc2nc(SCc2cn3cccnc3n2)n1-c1ccccc1	0	32*	66*	27*	7	2	-8	22*
CCNC(=O)COC(=O)c1cc(-c2ccco2)nc2ccccc12	2	8	31	14*	5	7	-37	29*
